Molecules are shown by their SMILES.

For data set [1], the target named is Prostaglandin F2-alpha receptor (Homo sapiens, UniProt P43088). The experiment in a line: Binding affinity towards FP receptor expressed in HEK293 ebna cells recombinantly expressing the corresponding human prostanoid cDNAs. The data set is classed as cell-based. A digest of the protocol:
(§1)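 Competition binding used membrane preparations, not intact cells, from HEK293ebna cells expressing each recombinant human prostanoid receptor cDNA.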

Data set [2] has as its target T1, Prostaglandin E2 receptor EP1 subtype (Homo sapiens, UniProt P34995).
T1 sequence (P34995 whole entry): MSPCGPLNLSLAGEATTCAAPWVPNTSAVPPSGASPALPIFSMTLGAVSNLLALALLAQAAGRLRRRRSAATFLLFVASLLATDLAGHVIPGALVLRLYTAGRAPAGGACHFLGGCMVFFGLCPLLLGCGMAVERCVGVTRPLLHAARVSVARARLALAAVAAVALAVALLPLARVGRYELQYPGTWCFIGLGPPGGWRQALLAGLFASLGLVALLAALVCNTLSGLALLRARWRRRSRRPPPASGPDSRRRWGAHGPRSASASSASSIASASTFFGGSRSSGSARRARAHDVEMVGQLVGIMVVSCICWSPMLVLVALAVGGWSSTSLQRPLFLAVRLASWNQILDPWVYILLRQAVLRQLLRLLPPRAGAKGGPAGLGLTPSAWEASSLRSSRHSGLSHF
The experiment in a line: Binding affinity towards EP1 receptor expressed in HEK293 ebna cells recombinantly expressing the corresponding human prostanoid cDNAs. The data set is classed as cell-based. A digest of the protocol: as §1

In data set [3] the target is T2, Prostaglandin E2 receptor EP3 subtype (Homo sapiens, UniProt P43115).
T2 sequence (P43115 whole entry): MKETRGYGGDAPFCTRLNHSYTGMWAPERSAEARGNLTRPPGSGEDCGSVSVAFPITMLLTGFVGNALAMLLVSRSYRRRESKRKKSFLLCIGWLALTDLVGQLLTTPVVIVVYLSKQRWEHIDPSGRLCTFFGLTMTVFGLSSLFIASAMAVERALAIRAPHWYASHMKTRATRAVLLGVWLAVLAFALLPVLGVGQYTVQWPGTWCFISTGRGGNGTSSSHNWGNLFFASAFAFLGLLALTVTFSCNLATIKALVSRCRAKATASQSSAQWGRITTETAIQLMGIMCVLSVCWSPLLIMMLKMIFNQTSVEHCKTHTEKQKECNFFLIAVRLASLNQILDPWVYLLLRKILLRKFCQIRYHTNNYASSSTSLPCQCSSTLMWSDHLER
Briefly: Binding affinity towards EP3 receptor expressed in HEK293 ebna cells recombinantly expressing the corresponding human prostanoid cDNAs. It counts as cell-based. A digest of the protocol:
as §1

The target of data set [4] is T3, Prostaglandin E2 receptor EP4 subtype (Homo sapiens, UniProt P35408). Briefly: EP4 agonist potency utilizing a stable clone of pSV40-EP4 transfected into HEK293 cells expressing EP4 receptor. It counts as functional, cell-based. In outline: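 A HEK293 stable clone carried pSV40-EP4 at about 50 fmol/mg receptor. Whole-cell cAMP assay: 1×10⁵ cells per sample were suspended in 0.2 mL HBSS with 2 mM IBMX. Compound or PGE₂ was given in DMSO at a constant final 1.8% (v/v). Incubation ran 10 min at 37 °C and was stopped by 3 min in boiling water. cAMP was read by [¹²⁵I]cAMP scintillation proximity assay.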

The target of data set [5] is Prostaglandin E2 receptor EP2 subtype (Homo sapiens, UniProt P43116). The experiment in a line: Binding affinity towards EP2 receptor expressed in HEK293 ebna cells recombinantly expressing the corresponding human prostanoid cDNAs. It counts as cell-based. A digest of the protocol:
as §1

The target of data set [6] is T3, Prostaglandin E2 receptor EP4 subtype. Briefly: Binding affinity towards EP4 receptor expressed in HEK293 ebna cells recombinantly expressing the corresponding human prostanoid cDNAs. The data set is classed as cell-based.
Data set [7] addresses T4, Prostaglandin D2 receptor (Homo sapiens, UniProt Q13258).
T4 sequence (Q13258 whole entry): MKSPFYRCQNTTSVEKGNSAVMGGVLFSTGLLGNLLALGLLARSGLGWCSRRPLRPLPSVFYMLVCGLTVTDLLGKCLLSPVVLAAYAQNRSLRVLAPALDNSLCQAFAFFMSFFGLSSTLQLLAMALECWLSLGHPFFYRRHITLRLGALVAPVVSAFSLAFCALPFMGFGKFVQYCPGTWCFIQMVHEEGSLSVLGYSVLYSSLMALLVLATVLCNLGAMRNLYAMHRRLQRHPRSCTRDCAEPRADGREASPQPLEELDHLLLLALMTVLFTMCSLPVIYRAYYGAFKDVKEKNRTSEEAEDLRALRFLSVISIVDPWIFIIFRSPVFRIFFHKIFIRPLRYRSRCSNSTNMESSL
Briefly: Binding affinity towards DP receptor expressed in HEK293 ebna cells recombinantly expressing the corresponding human prostanoid cDNAs. It counts as cell-based. A digest of the protocol: as §1

Data set [8] deals with T5, Thromboxane A2 receptor (Homo sapiens, UniProt P21731).
T5 sequence (P21731 whole entry): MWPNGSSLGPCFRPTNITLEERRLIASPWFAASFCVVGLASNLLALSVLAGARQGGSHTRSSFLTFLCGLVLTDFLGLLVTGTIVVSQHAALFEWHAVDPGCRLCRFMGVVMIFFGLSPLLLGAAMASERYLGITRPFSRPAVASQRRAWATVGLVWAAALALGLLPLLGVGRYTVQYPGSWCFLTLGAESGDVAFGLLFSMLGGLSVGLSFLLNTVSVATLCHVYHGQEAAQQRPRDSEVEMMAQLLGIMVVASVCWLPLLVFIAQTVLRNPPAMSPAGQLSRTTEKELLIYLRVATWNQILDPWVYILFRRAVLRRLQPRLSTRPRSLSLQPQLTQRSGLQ
Briefly: Binding affinity towards TP receptor expressed in HEK293 ebna cells recombinantly expressing the corresponding human prostanoid cDNAs. It counts as cell-based. A digest of the protocol: as §1

Data set [9] concerns the target T3, Prostaglandin E2 receptor EP4 subtype. The experiment in a line: Inhibitory activity against human EP4 receptor expressed in HEK293 ebna cells. The data set is classed as cell-based.
Data set [10] addresses Prostacyclin receptor (Homo sapiens, UniProt P43119). The experiment in a line: Binding affinity towards IP receptor expressed in HEK293 ebna cells recombinantly expressing the corresponding human prostanoid cDNAs. It counts as cell-based. A digest of the protocol:
as §1

Data set [11] is described as follows: Half-life after intravenous dose in rat. To be noted: in vivo. The data set is classed as ADME, organism-based.

T3 sequence (P35408 whole entry): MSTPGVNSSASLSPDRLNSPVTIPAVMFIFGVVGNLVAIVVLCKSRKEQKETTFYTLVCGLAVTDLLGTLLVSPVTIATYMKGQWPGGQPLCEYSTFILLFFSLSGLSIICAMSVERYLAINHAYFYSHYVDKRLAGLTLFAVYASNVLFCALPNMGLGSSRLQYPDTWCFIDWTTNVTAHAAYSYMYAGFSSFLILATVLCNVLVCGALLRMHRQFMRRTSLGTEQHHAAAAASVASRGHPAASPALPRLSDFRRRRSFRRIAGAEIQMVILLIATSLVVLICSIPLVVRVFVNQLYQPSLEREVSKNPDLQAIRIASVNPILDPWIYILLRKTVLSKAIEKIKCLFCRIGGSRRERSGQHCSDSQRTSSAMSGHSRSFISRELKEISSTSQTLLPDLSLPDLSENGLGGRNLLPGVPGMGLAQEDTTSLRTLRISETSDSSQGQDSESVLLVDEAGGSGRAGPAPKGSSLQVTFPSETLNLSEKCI
Sequence of Prostaglandin F2-alpha receptor (P43088 whole entry): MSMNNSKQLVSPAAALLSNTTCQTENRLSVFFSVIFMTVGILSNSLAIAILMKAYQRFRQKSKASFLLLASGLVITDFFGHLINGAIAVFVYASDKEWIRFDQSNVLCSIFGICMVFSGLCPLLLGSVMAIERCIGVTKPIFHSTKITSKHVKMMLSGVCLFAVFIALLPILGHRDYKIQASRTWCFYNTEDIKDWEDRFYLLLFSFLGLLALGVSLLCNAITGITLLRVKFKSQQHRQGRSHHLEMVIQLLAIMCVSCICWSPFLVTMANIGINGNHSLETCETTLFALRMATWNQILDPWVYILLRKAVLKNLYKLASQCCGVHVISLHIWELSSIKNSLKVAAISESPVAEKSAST
Sequence of Prostacyclin receptor (P43119 whole entry): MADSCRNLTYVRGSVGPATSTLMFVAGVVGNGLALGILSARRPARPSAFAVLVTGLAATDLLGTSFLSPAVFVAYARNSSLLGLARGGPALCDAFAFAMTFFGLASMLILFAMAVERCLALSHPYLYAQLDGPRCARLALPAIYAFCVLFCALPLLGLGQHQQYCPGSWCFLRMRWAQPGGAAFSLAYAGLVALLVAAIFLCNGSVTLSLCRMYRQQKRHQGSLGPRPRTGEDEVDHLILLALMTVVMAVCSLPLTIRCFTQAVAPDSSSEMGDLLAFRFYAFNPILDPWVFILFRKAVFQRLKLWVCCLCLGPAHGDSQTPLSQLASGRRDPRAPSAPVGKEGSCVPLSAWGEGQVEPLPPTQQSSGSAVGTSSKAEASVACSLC
Sequence of Prostaglandin E2 receptor EP2 subtype (P43116 whole entry): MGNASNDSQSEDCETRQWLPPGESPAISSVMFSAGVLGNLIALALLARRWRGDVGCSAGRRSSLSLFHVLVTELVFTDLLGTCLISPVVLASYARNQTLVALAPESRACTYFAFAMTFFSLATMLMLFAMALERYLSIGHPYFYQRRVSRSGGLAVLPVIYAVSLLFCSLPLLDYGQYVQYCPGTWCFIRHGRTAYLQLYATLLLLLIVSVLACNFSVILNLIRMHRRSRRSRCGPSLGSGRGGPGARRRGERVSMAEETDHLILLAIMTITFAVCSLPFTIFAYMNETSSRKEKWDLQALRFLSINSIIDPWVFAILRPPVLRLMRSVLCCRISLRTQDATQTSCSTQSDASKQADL

Turning to `O=C1CC[C@H](/C=C/[C@@H](O)Cc2ccccc2)N1CCCCCCc1nnn[nH]1`, the Ki was greater than 13 µM in data set [1]; greater than 13 µM in data set [2]; greater than 13 µM in data set [3]; greater than 13 µM in [5]; 0.0012 µM in [6]; greater than 13 µM in data set [7]. Also, the Ki in [8] and in [10] was greater than 13 µM throughout. Moreover, the EC50 in data set [4] is 0.0025 µM. The compound further registered an IC50 in [9] of 0.0014 µM.

Turning to `O=C(O)CCCCCCN1C(=O)CC[C@@H]1/C=C/C(O)Cc1ccccc1` (stereo partly drawn), the Ki in data set [1], in data set [2], in data set [3], in [5], in data set [7] and in data set [8] was greater than 13 µM in each case. Further, the Ki in [10] was greater than 13 µM. The compound also displayed a half-life in [11] of less than 20 min.

A word on the Ki: it is a dissociation constant, usually derived from enzyme kinetics or from competition with a known ligand. For orientation: EC50 means the midpoint of the concentration-response curve. High values mean weaker potency, low ones greater potency. What is called IC50 is the midpoint of a concentration-inhibition curve. A high value points to a need for much substance. As a reminder, the half-life is the time needed for the level to fall by half in the phase considered. High values mean slow decline, low ones rapid decline.

These data come from ChEMBL document CHEMBL1136653, “Discovery of a potent and selective agonist of the prostaglandin EP4 receptor” (Bioorg Med Chem Lett, 2003).
